In ChEMBL document CHEMBL1800057, “Discovery of dual inducible/neuronal nitric oxide synthase (iNOS/nNOS) inhibitor development candidate 4-((2-cyclobutyl-1H-imidazo[4,5-b]pyrazin-1-yl)methyl)-7,8-difluoroquinolin-2(1H)-one (KD7332) part 2: identification of a novel, potent, and selective series of benzimidazole-quinolinone …” (J Med Chem, 2010):

Experiments:
Nitric oxide synthase 1 [1] = target: T1, Nitric oxide synthase 1 (Homo sapiens, UniProt P29475); assay: Inhibition of human nNOS expressed in HEK293 cells assessed as inhibition ionomycin induced nitric oxide production at 10 uM incubated for 24 hrs measured after 18 hrs of ionomycin challenge using 2,3-diaminonaphthalene by fluorescence assay; type: cell-based
T1 sequence (P29475 whole entry): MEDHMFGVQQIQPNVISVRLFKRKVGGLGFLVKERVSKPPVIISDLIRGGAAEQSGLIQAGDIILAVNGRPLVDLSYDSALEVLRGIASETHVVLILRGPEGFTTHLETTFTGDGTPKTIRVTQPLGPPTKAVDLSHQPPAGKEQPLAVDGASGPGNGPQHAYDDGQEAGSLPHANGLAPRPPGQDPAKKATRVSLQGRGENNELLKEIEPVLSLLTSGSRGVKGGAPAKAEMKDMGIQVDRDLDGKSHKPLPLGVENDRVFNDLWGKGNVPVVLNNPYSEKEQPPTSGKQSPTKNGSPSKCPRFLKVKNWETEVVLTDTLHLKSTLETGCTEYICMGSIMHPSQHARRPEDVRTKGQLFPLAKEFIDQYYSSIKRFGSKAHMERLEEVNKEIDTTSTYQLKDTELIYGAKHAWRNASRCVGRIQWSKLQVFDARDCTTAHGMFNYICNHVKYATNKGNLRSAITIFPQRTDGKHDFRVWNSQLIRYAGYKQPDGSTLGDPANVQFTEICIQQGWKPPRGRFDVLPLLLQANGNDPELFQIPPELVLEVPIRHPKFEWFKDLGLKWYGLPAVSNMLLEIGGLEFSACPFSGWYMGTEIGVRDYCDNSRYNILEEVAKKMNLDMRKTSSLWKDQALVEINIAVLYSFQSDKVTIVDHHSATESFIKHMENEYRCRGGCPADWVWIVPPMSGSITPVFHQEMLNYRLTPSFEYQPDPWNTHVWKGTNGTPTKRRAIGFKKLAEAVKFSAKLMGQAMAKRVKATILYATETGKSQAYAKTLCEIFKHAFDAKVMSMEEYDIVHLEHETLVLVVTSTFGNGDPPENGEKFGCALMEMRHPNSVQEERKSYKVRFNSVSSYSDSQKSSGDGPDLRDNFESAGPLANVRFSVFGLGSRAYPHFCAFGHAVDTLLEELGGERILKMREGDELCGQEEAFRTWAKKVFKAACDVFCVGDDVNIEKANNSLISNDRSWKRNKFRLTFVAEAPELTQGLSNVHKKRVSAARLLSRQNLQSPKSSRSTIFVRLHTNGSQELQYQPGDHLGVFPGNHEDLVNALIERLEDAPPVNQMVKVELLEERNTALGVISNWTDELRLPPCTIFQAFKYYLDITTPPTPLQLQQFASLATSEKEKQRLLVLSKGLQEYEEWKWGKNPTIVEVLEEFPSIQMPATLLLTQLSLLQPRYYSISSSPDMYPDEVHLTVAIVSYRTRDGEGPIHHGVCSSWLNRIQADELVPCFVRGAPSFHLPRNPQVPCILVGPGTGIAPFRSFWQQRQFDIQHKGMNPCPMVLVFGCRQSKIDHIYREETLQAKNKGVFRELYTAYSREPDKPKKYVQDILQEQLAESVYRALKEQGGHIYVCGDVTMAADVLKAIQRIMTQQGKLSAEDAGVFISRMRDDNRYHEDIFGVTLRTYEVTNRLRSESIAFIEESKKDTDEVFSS

Liver = assay: Half life in mouse liver microsomes assessed as formation of oxidation product and glucuronide conjugate; type: ADME, Microsome
Summary of the method: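 Mouse liver microsomes run under combined phase I oxidation and phase II glucuronide conjugation; half-life reported in minutes.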

Nitric oxide synthase 3 = target: T2, Nitric oxide synthase 3 (Homo sapiens, UniProt P29474); assay: Inhibition of human eNOS expressed in HEK293 cells assessed as inhibition A23187 induced nitric oxide production incubated for 24 hrs measured after 18 hrs of […] challenge using 2,3-diaminonaphthalene by fluorescence assay; type: cell-based
T2 sequence (P29474 whole entry): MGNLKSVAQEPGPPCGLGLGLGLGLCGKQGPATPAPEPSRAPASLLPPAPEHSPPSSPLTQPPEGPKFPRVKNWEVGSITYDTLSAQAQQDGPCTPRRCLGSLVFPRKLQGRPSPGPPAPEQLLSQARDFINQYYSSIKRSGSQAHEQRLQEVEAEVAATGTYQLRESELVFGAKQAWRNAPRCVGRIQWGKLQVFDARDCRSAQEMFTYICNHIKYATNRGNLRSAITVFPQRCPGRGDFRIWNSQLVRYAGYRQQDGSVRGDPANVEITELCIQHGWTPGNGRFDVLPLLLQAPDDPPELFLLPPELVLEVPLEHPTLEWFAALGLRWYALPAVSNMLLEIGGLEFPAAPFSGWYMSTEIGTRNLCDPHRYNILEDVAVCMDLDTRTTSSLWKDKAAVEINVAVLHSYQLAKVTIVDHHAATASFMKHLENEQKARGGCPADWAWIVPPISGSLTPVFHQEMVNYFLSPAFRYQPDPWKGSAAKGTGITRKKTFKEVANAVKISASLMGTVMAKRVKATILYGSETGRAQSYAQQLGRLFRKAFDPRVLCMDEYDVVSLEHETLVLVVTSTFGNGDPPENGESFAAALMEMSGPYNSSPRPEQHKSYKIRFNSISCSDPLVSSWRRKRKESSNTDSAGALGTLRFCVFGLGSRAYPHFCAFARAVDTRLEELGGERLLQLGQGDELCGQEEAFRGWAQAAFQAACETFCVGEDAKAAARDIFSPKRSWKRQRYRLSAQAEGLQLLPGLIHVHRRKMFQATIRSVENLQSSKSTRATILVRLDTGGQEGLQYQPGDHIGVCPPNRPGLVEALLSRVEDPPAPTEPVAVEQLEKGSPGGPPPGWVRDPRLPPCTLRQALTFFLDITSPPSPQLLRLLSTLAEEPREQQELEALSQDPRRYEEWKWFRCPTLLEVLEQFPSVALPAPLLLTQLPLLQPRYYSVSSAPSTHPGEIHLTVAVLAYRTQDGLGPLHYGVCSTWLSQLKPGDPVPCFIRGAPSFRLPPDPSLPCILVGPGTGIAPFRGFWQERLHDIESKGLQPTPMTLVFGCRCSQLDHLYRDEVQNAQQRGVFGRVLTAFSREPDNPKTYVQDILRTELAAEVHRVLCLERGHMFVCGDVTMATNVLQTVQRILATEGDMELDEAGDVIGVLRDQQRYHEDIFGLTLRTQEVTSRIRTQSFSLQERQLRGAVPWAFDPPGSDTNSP
Summary of the method: (§1)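 HEK293 cells transfected for 4 h at 37 °C with human nNOS (10 μg) or human eNOS (15 μg) plasmid (Fugene 6, 3:1). Cells replated at 5e5 cells/mL and dosed with compound at once; SEITU (100 μM final) as positive control. After 24 h, cells activated with A23187 (83 nM final) for eNOS or ionomycin (30 μM final) for nNOS. NO read 18 h later as nitrite-DAN fluorescence.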

[2] = target: Nitric oxide synthase, inducible (Homo sapiens, UniProt P35228); assay: Inhibition of human iNOS expressed in HEK293 cells assessed as inhibition of nitric oxide production after 18 hrs using 2,3-diaminonaphthalene by fluorescence assay; type: cell-based
Chain of Nitric oxide synthase, inducible (Homo sapiens, UniProt P35228) (P35228 whole entry): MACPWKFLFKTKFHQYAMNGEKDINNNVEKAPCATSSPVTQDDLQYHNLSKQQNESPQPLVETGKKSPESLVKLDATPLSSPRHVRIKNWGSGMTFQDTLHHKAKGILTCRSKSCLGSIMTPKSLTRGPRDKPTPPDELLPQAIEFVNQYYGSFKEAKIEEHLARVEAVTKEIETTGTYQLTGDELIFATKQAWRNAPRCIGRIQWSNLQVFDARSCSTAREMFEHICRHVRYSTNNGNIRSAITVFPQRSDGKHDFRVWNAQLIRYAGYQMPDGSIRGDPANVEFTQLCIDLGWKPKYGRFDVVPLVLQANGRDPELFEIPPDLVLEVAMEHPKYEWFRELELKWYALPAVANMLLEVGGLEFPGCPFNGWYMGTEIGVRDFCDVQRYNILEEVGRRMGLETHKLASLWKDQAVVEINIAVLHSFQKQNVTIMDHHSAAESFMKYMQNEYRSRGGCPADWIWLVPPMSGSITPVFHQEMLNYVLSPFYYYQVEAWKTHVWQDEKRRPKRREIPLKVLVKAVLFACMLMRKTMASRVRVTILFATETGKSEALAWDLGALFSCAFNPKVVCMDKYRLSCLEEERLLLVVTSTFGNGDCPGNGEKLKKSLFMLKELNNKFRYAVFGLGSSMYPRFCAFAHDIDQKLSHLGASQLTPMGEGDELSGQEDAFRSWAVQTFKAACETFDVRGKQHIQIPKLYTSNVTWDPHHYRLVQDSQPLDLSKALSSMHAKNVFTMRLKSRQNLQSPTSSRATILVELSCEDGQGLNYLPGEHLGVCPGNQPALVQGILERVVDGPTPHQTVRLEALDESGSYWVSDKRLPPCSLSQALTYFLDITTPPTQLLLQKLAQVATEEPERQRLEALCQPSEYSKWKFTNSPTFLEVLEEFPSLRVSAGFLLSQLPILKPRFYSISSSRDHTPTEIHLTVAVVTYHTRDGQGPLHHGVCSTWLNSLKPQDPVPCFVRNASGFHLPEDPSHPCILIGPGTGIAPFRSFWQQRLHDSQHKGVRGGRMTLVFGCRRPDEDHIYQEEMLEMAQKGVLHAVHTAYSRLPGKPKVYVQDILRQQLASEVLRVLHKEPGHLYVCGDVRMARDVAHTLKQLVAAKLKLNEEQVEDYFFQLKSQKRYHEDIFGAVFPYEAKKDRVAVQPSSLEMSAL
Summary of the method: (§2)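 HEK293 cells grown to ~70% confluence in DMEM/10% FBS with pen/strep, transiently transfected with 10 μg human or murine iNOS plasmid plus Fugene 6 for 4 h at 37 °C, 10% CO2. Cells replated at 5e5 cells/mL and dosed with compound at once; 1400W (100 μM final) as positive control. After 18 h, DAN (10 μg/mL final) in HCl (0.1 N final) added for 20 min at room temperature. Fluorescence read after NaOH (0.12 N final).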

Homo sapiens [3] = species: Homo sapiens; assay: Ratio of IC50 for human eNOS to EC50 for human iNOS
Nitric oxide synthase 1 [4] = target: T1, Nitric oxide synthase 1; assay: Inhibition of human nNOS expressed in HEK293 cells assessed as inhibition ionomycin induced nitric oxide production incubated for 24 hrs measured after 18 hrs of ionomycin challenge using 2,3-diaminonaphthalene by fluorescence assay; type: cell-based; summary of the method: as §1
Homo sapiens [5] = species: Homo sapiens; assay: Ratio of IC50 for human nNOS to EC50 for human iNOS
[6] = target: T3, Nitric oxide synthase 3 (Homo sapiens) (UniProt P29474); assay: Inhibition of human eNOS expressed in HEK293 cells assessed as inhibition A23187 induced nitric oxide production at 100 uM incubated for 24 hrs measured after 18 hrs of […] challenge using 2,3-diaminonaphthalene by fluorescence assay; type: cell-based
T3 sequence (whole entry): T2 sequence (P29474 whole entry)

[7] = AUC in mouse at 3 mg/kg, iv and 10 mg/kg, po; type: ADME, organism-based; details: plasma
Mus musculus = assay: Inhibition of LPS-induced iNOS activation in BALB/c mouse assessed as plasma nitrate levels administered via oral gavage before LPS challenge measured after 6 to 8 hrs using 2,3-diaminonaphthalene by fluorescence assay; type: functional
Summary of the method: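 Male BALB/c mice dosed by oral gavage (90% PEG/5% Tween 80/5% PVP + 0.5% w/v CMC) immediately before LPS (10 mg/kg ip in 0.9% NaCl). Mice killed at 6 h. EDTA plasma analysed for nitrate and drug levels; nitrite measured by DAN fluorescence.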

[8] = Cmax in mouse at 3 mg/kg, iv and 10 mg/kg, po; type: ADME, organism-based; details: in vivo
[9] = Half life in mouse at 10 mg/kg, po; type: ADME, organism-based; design: dose 10 mg/kg, route oral; details: in vivo
[10] = target: T4, Nitric oxide synthase, inducible (Mus musculus, UniProt P29477); assay: Inhibition of mouse iNOS expressed in HEK293 cells assessed as inhibition of nitric oxide production after 18 hrs using 2,3-diaminonaphthalene by fluorescence assay; type: cell-based; summary of the method: as §2
T4 sequence (P29477 whole entry): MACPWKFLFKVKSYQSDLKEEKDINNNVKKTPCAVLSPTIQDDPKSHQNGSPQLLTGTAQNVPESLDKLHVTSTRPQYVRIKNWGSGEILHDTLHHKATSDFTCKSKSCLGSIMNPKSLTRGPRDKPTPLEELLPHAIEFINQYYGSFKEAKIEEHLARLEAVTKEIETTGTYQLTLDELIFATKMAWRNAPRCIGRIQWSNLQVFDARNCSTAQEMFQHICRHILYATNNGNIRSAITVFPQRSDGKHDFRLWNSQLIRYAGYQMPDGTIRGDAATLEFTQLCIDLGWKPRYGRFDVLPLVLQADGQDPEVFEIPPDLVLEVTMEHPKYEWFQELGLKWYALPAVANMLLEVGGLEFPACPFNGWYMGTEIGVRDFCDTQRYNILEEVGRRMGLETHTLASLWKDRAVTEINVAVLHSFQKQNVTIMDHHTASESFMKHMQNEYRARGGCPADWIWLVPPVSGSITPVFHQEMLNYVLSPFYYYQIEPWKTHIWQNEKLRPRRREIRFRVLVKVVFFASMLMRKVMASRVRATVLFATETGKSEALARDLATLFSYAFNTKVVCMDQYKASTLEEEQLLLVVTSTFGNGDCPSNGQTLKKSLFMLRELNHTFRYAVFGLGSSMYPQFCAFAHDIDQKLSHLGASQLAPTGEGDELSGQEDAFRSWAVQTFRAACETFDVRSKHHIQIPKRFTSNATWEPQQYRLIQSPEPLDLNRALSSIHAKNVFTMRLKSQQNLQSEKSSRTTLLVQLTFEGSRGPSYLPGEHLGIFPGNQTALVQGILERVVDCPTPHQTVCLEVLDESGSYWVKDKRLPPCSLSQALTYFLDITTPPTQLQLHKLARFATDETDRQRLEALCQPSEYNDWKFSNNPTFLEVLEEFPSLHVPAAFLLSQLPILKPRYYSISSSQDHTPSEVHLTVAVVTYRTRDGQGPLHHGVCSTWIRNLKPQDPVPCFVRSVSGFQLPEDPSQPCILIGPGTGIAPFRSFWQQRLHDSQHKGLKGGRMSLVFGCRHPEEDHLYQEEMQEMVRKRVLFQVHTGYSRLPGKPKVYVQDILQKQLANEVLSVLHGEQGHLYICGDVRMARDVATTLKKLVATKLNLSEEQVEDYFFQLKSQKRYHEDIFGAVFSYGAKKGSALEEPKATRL

Row | Compound | inhibition (Nitric oxide synthase 1 [1]) | t1/2 (Liver) | EC50 (Nitric oxide synthase 3) | EC50 [2] | Ratio EC50 (Homo sapiens [3]) | EC50 (Nitric oxide synthase 1 [4]) | Ratio EC50 (Homo sapiens [5]) | inhibition [6] | AUC [7] | ED50 (Mus musculus) | Cmax [8] | half-life [9] | EC50 [10]
1 | CCc1nc2ccccc2n1Cc1cc(=O)[nH]c2c(F)c(F)ccc12 | < 50% | > 2 h | 1.6 µM | 4.3 µM | 0.4 | > 10 µM | > 2 |  |  |  |  |  | 
2 | Cn1cncc1-c1nc2ccccc2n1Cc1cc(=O)[nH]c2c(F)c(F)ccc12 | < 50% | > 2 h | 5.8 µM | 5.9 µM | 1 | > 10 µM | 5.3 |  |  |  |  |  | 
3 | O=c1cc(Cn2c(-c3cccnc3)nc3ccccc32)c2ccc(F)c(F)c2[nH]1 | < 50% | > 2 h | > 100 µM | 9.3 µM | > 11 | > 10 µM | > 1 | < 50% |  |  |  |  | 
4 | O=c1cc(Cn2c(C3CCC3)nc3ccccc32)c2ccc(F)c(F)c2[nH]1 |  | > 2 h | 5.9 µM | 0.26 µM | 23 | 0.32 µM | 1.2 |  | 10000 ng·h/mL | 4 mg/kg | 5700 ng/mL | 1.4 h | 2.1 µM
5 | O=c1cc(Cn2c(CC3CCCC3)nc3ccccc32)c2ccc(F)c(F)c2[nH]1 | < 50% | > 2 h | > 100 µM | 1.77 µM | > 56 | > 10 µM | > 6 | < 50% |  |  |  |  | 
6 | O=c1cc(Cn2c(-c3ccccn3)nc3ccccc32)c2ccc(F)c(F)c2[nH]1 | < 50% | 1.1 h | > 100 µM | 18 µM | > 6 | > 10 µM | > 0.5 | < 50% |  |  |  |  | 
7 | Cc1ccncc1-c1nc2ccccc2n1Cc1cc(=O)[nH]c2c(F)c(F)ccc12 | < 50% | > 2 h | > 100 µM | 12 µM | > 8 | > 10 µM | > 1 | < 50% |  |  |  |  | 
8 | O=c1cc(Cn2c(C3CCC3)nc3c(Cl)ccnc32)c2ccc(F)c(F)c2[nH]1 |  | 0.6 h | > 100 µM | 0.27 µM | > 370 | 0.76 µM | 2.8 | < 50% |  |  |  |  | 
9 | COc1ccnc2c1nc(C1CCC1)n2Cc1cc(=O)[nH]c2c(F)c(F)ccc12 |  | > 2 h | > 100 µM | 0.21 µM | > 480 | 1.3 µM | 6.2 | < 50% |  |  |  |  | 
10 | O=c1cc(Cn2c(-c3cncs3)nc3ccccc32)c2ccc(F)c(F)c2[nH]1 | < 50% | 0.717 h | > 100 µM | 8.6 µM | > 12 | > 10 µM | > 12 | < 50% |  |  |  |  | 
